In ChEMBL document CHEMBL1158185, “Synthesis and potent antileukemic activities of 10-benzyl-9(10H)-acridinones” (Bioorg Med Chem, 2008):

How the values were obtained:
CCRF-CEM [1] = assay: Antiproliferative activity against human CCRF-CEM cells after 48 hrs by MTT assay; type: functional, cell-based
Method in brief: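 CCRF-CEM cells in RPMI 1640 with 10% FBS, penicillin/streptomycin, 37 °C, 5% CO2, seeded at 2 × 10⁵ cells/mL. Compounds added at various concentrations, each in quintuplicate, for 48 h. Growth read by MTT. IC50 taken as the concentration giving 50% growth inhibition.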

CCRF-CEM [2] = assay: Induction of late stage apoptosis in human CCRF-CEM cells at 5 uM after 48 hrs by annexin V-FITC/propidium iodide staining relative to control; type: functional
Method in brief: (§1)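 CCRF-CEM cells treated with compound at 1.0, 2.5 or 5 μM for 48 h, alongside untreated controls. Stained with annexin V-FITC/PI kit and analysed by flow cytometry, 488 nm laser. Early apoptosis counted as annexin V+/PI−; late apoptosis or necrosis as double positive.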

HL-60 = assay: Antiproliferative activity against human HL-60 cells by MTT assay; type: functional, cell-based
Method in brief: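 HL60 cells in RPMI 1640 with 10% FBS, penicillin/streptomycin, 37 °C, 5% CO2, seeded at 2 × 10⁵ cells/mL. Compound added at various concentrations in quintuplicate, then incubated. Viability read by MTT. IC50 is the concentration giving 50% growth inhibition.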

CCRF-CEM [3] = assay: Induction of late stage apoptosis in human CCRF-CEM cells at 2.5 uM after 48 hrs by annexin V-FITC/propidium iodide staining relative to control; type: functional; method in brief: as §1
CCRF-CEM [4] = assay: Induction of early stage apoptosis in human CCRF-CEM cells at 1 uM after 48 hrs by annexin V-FITC/propidium iodide staining relative to control; type: functional; method in brief: as §1
K562 = assay: Antiproliferative activity against human K-562 cells by MTT assay; type: functional, cell-based
Method in brief: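 K562 cells seeded at 2 × 10⁵ cells/mL. Compound added at various concentrations in quintuplicate, then incubated. Viability read by MTT. IC50 is the concentration inhibiting growth by 50%.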

CCRF-CEM [5] = assay: Induction of apoptosis in human CCRF-CEM cells assessed as accumulation at sub-G0 phase after 24 hrs by flow cytometry; type: functional, cell-based
Method in brief: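 CCRF-CEM cells exposed to compound at 0.5, 1.0 or 2.5 μM for 24 h at 37 °C, alongside untreated controls. Cells washed twice in PBS, fixed in ice-cold 70% ethanol at 4 °C for 1–2 h, then stained with propidium iodide. Sub-diploid (sub-G0) DNA peak measured by flow cytometry, 488 nm argon laser.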

CCRF-CEM [6] = assay: Induction of late stage apoptosis in human CCRF-CEM cells at 1 uM after 48 hrs by annexin V-FITC/propidium iodide staining relative to control; type: functional; method in brief: as §1
CCRF-CEM [7] = assay: Induction of early stage apoptosis in human CCRF-CEM cells at 2.5 uM after 48 hrs by annexin V-FITC/propidium iodide staining relative to control; type: functional; method in brief: as §1
CCRF-CEM [8] = assay: Induction of early stage apoptosis in human CCRF-CEM cells at 5 uM after 48 hrs by annexin V-FITC/propidium iodide staining relative to control; type: functional; method in brief: as §1

## COc1cccc(Cn2c3ccccc3c(=O)c3ccccc32)c1
CCRF-CEM [1]
  IC50: > 100 µM

## CCCCOc1cc(Cn2c3ccccc3c(=O)c3ccccc32)cc(OCCCC)c1
CCRF-CEM [1]
  IC50: > 100 µM

## O=c1c2ccccc2[nH]c2ccccc12 [ACRIDONE]
CCRF-CEM [1]
  IC50: > 100 µM

## O=c1c2ccccc2n(Cc2ccccc2)c2ccccc12
CCRF-CEM [1]
  IC50: 52 µM

## Cc1cccc(Cn2c3ccccc3c(=O)c3ccccc32)c1
CCRF-CEM [1]
  IC50: 8.8 µM

## CCCOc1cc(Cn2c3ccccc3c(=O)c3ccccc32)cc(OCCC)c1
CCRF-CEM [1]
  IC50: 39.1 µM

## O=c1c2ccccc2n(Cc2cc(OCc3ccccc3)cc(OCc3ccccc3)c2)c2ccccc12
CCRF-CEM [1]
  IC50: > 100 µM

## COc1cc(Cn2c3ccccc3c(=O)c3ccccc32)cc(OC)c1
CCRF-CEM [2]
  Activity: 41.6%
HL-60
  IC50: 0.6 µM
CCRF-CEM [3]
  Activity: 33.6%
CCRF-CEM [4]
  Activity: 9.5%
K562
  IC50: 11.4 µM
CCRF-CEM [5]
  Activity: Dose-dependent effect
CCRF-CEM [1]
  IC50: 0.7 µM
CCRF-CEM [6]
  Activity: 10%
CCRF-CEM [7]
  Activity: 27.4%
CCRF-CEM [8]
  Activity: 21.7%

## COc1cc(Cn2c3ccccc3c(=O)c3ccccc32)cc(OC)c1OC
CCRF-CEM [1]
  IC50: 1.5 µM

## O=c1c2ccccc2n(Cc2cccc(F)c2)c2ccccc12
CCRF-CEM [1]
  IC50: 62 µM

## COc1ccc(Cn2c3ccccc3c(=O)c3ccccc32)cc1
CCRF-CEM [1]
  IC50: > 100 µM

## COc1cc(CN2CCC(=O)CC2)cc(OC)c1OC
CCRF-CEM [1]
  IC50: > 100 µM

## O=c1c2ccccc2n(Cc2cccc(C(F)(F)F)c2)c2ccccc12
CCRF-CEM [1]
  IC50: 36 µM

## CCOc1cc(Cn2c3ccccc3c(=O)c3ccccc32)cc(OCC)c1
CCRF-CEM [1]
  IC50: 6.7 µM
